Source: ChEMBL document CHEMBL3297654, “Synthesis, antimicrobial and cytotoxic activities, and structure-activity relationships of gypsogenin derivatives against human cancer cells” (Eur J Med Chem, 2014)
≈ marks a conversion by molar mass, not a printed value. Calls of active or inactive are those of the source. No cut-off for these calls is given here.

Experiments:
[1] = tested on: Caco-2; experiment: Induction of necrosis in human Caco2 cells at 20 uM after 48 hrs by Hoechst 33258/propidium iodide staining based phase contrast microscopic analysis; format: functional
Method in brief: (§1)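 Cells in 48-well plates treated with 0.5, 10, 20 or 40 µM for 24 and 48 h. Values are read at 48 h, 20 µM for test agents and 0.5 µM for controls. Staining is Hoechst 33258/propidium iodide double staining with fluorescence microscopy. Blue nuclei are viable or early-to-mid apoptotic, and pink nuclei are late apoptotic or necrotic. Apoptosis and necrosis are scored from chromatin condensation as % of cells. Cells are grown at 37 °C in 5% CO2 in RPMI, DMEM or McCoy's 5A with 10–15% heat-inactivated FCS.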

[2] = tested on: Caco-2; experiment: Induction of apoptosis in human Caco2 cells at 20 uM after 48 hrs by Hoechst 33258/propidium iodide staining based phase contrast microscopic analysis; format: functional; method in brief: as §1
[3] = tested on: Saccharomyces cerevisiae; experiment: Antimicrobial activity against Saccharomyces cerevisiae ATCC 9763 assessed as zone of inhibition at 30 uL for 24 hrs at 30 degC by disk diffusion test; format: functional, organism-based
Method in brief: (§2)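 Agar well diffusion on Mueller Hinton agar seeded with 0.1 mL broth culture (18–24 h), adjusted to 0.5 McFarland (about 1×10^8 bacteria or 1×10^6 yeast cells/mL). A 6 mm well is filled with 30 µL of compound from a fresh 1000 µg/mL DMSO stock. Plates are held at 30 °C for 24 h and inhibition zone diameter is read in mm.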

[4] = tested on: HT-29; experiment: Induction of apoptosis in human HT-29 cells at 20 uM after 48 hrs by Hoechst 33258/propidium iodide staining based phase contrast microscopic analysis; format: functional; method in brief: as §1
[5] = tested on: HeLa; experiment: Induction of necrosis in human HeLa cells at 20 uM after 48 hrs by Hoechst 33258/propidium iodide staining based phase contrast microscopic analysis; format: functional; method in brief: as §1
[6] = tested on: MCF7; experiment: Induction of necrosis in human MCF7 cells at 20 uM after 48 hrs by Hoechst 33258/propidium iodide staining based phase contrast microscopic analysis; format: functional; method in brief: as §1
[7] = tested on: Bacillus cereus; experiment: Antimicrobial activity against Bacillus cereus ATCC 11778 assessed as zone of inhibition at 30 uL for 24 hrs at 30 degC by disk diffusion test; format: functional; method in brief: as §2
[8] = tested on: Bacillus thuringiensis; experiment: Antimicrobial activity against Bacillus thuringiensis for 24 hrs by microdillution method; format: functional
Method in brief: (§3)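 Broth microdilution. Compound is dissolved in DMSO (2 mg/mL) and diluted in Mueller Hinton broth as two-fold serial dilutions from 256 to 0.125 µg/mL. Bacteria are pre-grown in nutrient broth at 30 °C, and the final inoculum is about 10^6 cfu/mL. Tests are incubated 37 °C for 24 h. MIC is the lowest concentration giving complete inhibition. Streptomycin is the positive control.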

[9] = tested on: Caco-2; experiment: Antiproliferative activity against human Caco2 cells after 24 and 72 hrs by MTT assay; format: functional, cell-based
Method in brief: (§4)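 ATCC human cell lines are kept in RPMI, DMEM or McCoy's 5A with 10–15% heat-inactivated FCS at 37 °C and 5% CO2. They are seeded at 1×10^4–1×10^5 cells/mL in 48-well plates and exposed to 0.5, 10, 20 or 40 µM. Viability is read by MTT (590 nm) at 24 and 72 h. Growth is expressed relative to untreated cells and IC50 is fitted, in triplicate.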

[10] = tested on: Salmonella typhimurium; experiment: Antimicrobial activity against Salmonella typhimurium ATCC 14028 assessed as zone of inhibition at 30 uL for 24 hrs at 37 degC by disk diffusion test; format: functional, organism-based; conditions: Salmonella enterica subsp. enterica serovar Typhimurium
Method in brief: (§5)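 Compound (30 µL of a fresh 1000 µg/mL DMSO stock) goes into a 6 mm well cut in Mueller Hinton agar inoculated with 0.1 mL broth culture adjusted to 0.5 McFarland (about 1×10^8 cells/mL). Plates are incubated 24 h at 37 °C, then zone of inhibition diameter is measured in mm.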

[11] = tested on: MCF7; experiment: Antiproliferative activity against human MCF7 cells after 24 and 72 hrs by MTT assay; format: functional, cell-based; method in brief: as §4
[12] = tested on: Staphylococcus epidermidis; experiment: Antimicrobial activity against Staphylococcus epidermidis ATCC 12228 assessed as zone of inhibition at 30 uL for 24 hrs at 37 degC by disk diffusion test; format: functional, organism-based; method in brief: as §5
[13] = Antiproliferative activity against human Saos2 cells after 24 and 72 hrs by MTT assay; format: functional, cell-based; conditions: SAOS-2; method in brief: as §4
[14] = tested on: HT-29; experiment: Antiproliferative activity against human HT-29 cells after 24 and 72 hrs by MTT assay; format: functional, cell-based; method in brief: as §4
[15] = tested on: Proteus vulgaris; experiment: Antimicrobial activity against Proteus vulgaris ATCC 33420 assessed as zone of inhibition at 30 uL for 24 hrs at 37 degC by disk diffusion test; format: functional, organism-based; method in brief: as §5
[16] = tested on: Cyberlindnera jadinii; experiment: Antimicrobial activity against Candida utilis ATCC 9950 assessed as zone of inhibition at 30 uL for 24 hrs at 30 degC by disk diffusion test; format: functional, organism-based; method in brief: as §2
[17] = tested on: MCF7; experiment: Induction of apoptosis in human MCF7 cells at 20 uM after 48 hrs by Hoechst 33258/propidium iodide staining based phase contrast microscopic analysis; format: functional; method in brief: as §1
[18] = tested on: Bacillus subtilis; experiment: Antimicrobial activity against Bacillus subtilis ATCC 6633 for 24 hrs by microdillution method; format: functional; method in brief: as §3
[19] = tested on: Pseudomonas aeruginosa; experiment: Antimicrobial activity against Pseudomonas aeruginosa ATCC 35032 assessed as zone of inhibition at 30 uL for 24 hrs at 37 degC by disk diffusion test; format: functional, organism-based; method in brief: as §5
[20] = tested on: Escherichia coli; experiment: Antimicrobial activity against Escherichia coli ATCC 25922 assessed as zone of inhibition at 30 uL for 24 hrs at 37 degC by disk diffusion test; format: functional, organism-based; method in brief: as §5
[21] = tested on: Staphylococcus aureus; experiment: Antimicrobial activity against Staphylococcus aureus ATCC 25923 assessed as zone of inhibition at 30 uL for 24 hrs at 37 degC by disk diffusion test; format: functional, organism-based; method in brief: as §5
[22] = tested on: Bacillus subtilis; experiment: Antimicrobial activity against Bacillus subtilis ATCC 6633 assessed as zone of inhibition at 30 uL for 24 hrs at 30 degC by disk diffusion test; format: functional; method in brief: as §2
[23] = tested on: HeLa; experiment: Induction of apoptosis in human HeLa cells at 20 uM after 48 hrs by Hoechst 33258/propidium iodide staining based phase contrast microscopic analysis; format: functional; method in brief: as §1
[24] = tested on: HL-60; experiment: Antiproliferative activity against human HL60 cells after 24 and 72 hrs by MTT assay; format: functional, cell-based; method in brief: as §4
[25] = tested on: SAOS-2; experiment: Induction of necrosis in human Saos2 cells at 20 uM after 48 hrs by Hoechst 33258/propidium iodide staining based […] microscopic analysis; format: functional; method in brief: as §1
[26] = tested on: Bacillus thuringiensis; experiment: Antimicrobial activity against Bacillus thuringiensis assessed as zone of inhibition at 30 uL for 24 hrs at 30 degC by disk diffusion test; format: functional; method in brief: as §2
[27] = tested on: Candida tropicalis; experiment: Antimicrobial activity against Candida tropicalis assessed as zone of inhibition at 30 uL for 24 hrs at 30 degC by disk diffusion test; format: functional, organism-based; method in brief: as §2
[28] = tested on: Nakaseomyces glabratus; experiment: Antimicrobial activity against Candida glabrata assessed as zone of inhibition at 30 uL for 24 hrs at 30 degC by disk diffusion test; format: functional, organism-based; method in brief: as §2
[29] = tested on: HeLa; experiment: Antiproliferative activity against human HeLa cells after 24 and 72 hrs by MTT assay; format: functional, cell-based; method in brief: as §4
[30] = tested on: HT-29; experiment: Induction of necrosis in human HT-29 cells at 20 uM after 48 hrs by Hoechst 33258/propidium iodide staining based phase contrast microscopic analysis; format: functional; method in brief: as §1
[31] = tested on: HL-60; experiment: Induction of apoptosis in human HL60 cells at 20 uM after 48 hrs by Hoechst 33258/propidium iodide staining based phase contrast microscopic analysis; format: functional; method in brief: as §1
[32] = tested on: Enterococcus faecalis; experiment: Antimicrobial activity against Enterococcus faecalis ATCC 29212 assessed as zone of inhibition at 30 uL for 24 hrs at 37 degC by disk diffusion test; format: functional, organism-based; method in brief: as §5
[33] = tested on: Micrococcus luteus; experiment: Antimicrobial activity against Micrococcus luteus ATCC 9341 assessed as zone of inhibition at 30 uL for 24 hrs at 30 degC by disk diffusion test; format: functional, organism-based; method in brief: as §2
[34] = tested on: Candida albicans; experiment: Antimicrobial activity against Candida albicans ATCC 10231 assessed as zone of inhibition at 30 uL for 24 hrs at 30 degC by disk diffusion test; format: functional, organism-based; method in brief: as §2
[35] = tested on: Bacillus cereus; experiment: Antimicrobial activity against Bacillus cereus ATCC 11778 for 24 hrs by microdillution method; format: functional; method in brief: as §3
[36] = tested on: SAOS-2; experiment: Induction of apoptosis in human Saos2 cells at 20 uM after 48 hrs by Hoechst 33258/propidium iodide staining based phase contrast microscopic analysis; format: functional; method in brief: as §1
[37] = tested on: Klebsiella pneumoniae; experiment: Antimicrobial activity against Klebsiella pneumoniae ATCC 13882 assessed as zone of inhibition at 30 uL for 24 hrs at 37 degC by disk diffusion test; format: functional, organism-based; method in brief: as §5
[38] = tested on: HL-60; experiment: Induction of necrosis in human HL60 cells at 20 uM after 48 hrs by Hoechst 33258/propidium iodide staining based phase contrast microscopic analysis; format: functional; method in brief: as §1

SMILES | Activity [1] [%] | Activity [2] [%] | diameter of the inhibition zone (DIZ) [3] | Activity [4] [%] | Activity [5] [%] | Activity [6] [%] | diameter of the inhibition zone (DIZ) [7] | MIC [8] | IC50 [9] [µM] | diameter of the inhibition zone (DIZ) [10] | IC50 [11] [µM] | diameter of the inhibition zone (DIZ) [12] | IC50 [13] [µM] | IC50 [14] [µM] | diameter of the inhibition zone (DIZ) [15] | diameter of the inhibition zone (DIZ) [16] | Activity [17] [%] | MIC [18] | diameter of the inhibition zone (DIZ) [19] | diameter of the inhibition zone (DIZ) [20] | also measured
CC1(C)CC[C@]2(C(=O)OCc3ccccc3)CC[C@]3(C)C(=CC[C@@H]4[C@@]5(C)CC[C@H](O)[C@@](C)(/C=N/NC(N)=S)[C@@H]5CC[C@]43C)[C@@H]2C1 | 48 | 4 | inactive | 2 | 55 | 63 | inactive | inactive | 36.5 | inactive | 6.05 | inactive | 6.97 | 15 | inactive | inactive | 4 | inactive | inactive | inactive | diameter of the inhibition zone (DIZ) [21]: inactive; diameter of the inhibition zone (DIZ) [22]: inactive; Activity [23]: 5%; IC50 [24]: 6.21 µM; Activity [25]: 41%; diameter of the inhibition zone (DIZ) [26]: inactive; diameter of the inhibition zone (DIZ) [27]: inactive; diameter of the inhibition zone (DIZ) [28]: inactive; IC50 [29]: 23.6 µM; Activity [30]: 32%; Activity [31]: 2%; diameter of the inhibition zone (DIZ) [32]: inactive; diameter of the inhibition zone (DIZ) [33]: inactive; diameter of the inhibition zone (DIZ) [34]: inactive; MIC [35]: inactive; Activity [36]: 5%; diameter of the inhibition zone (DIZ) [37]: inactive; Activity [38]: 64%
CC1(C)CC[C@]2(C(=O)OCc3ccccc3)CC[C@]3(C)C(=CC[C@@H]4[C@@]5(C)CC[C@H](O)[C@@](C)(/C=N/O)[C@@H]5CC[C@]43C)[C@@H]2C1 | 32 | 11 | inactive | 12 | 32 | 54 | inactive | inactive | 16.1 | inactive | 6.67 | inactive | 10.3 | 8.01 | inactive | inactive | 12 | inactive | inactive | inactive | diameter of the inhibition zone (DIZ) [21]: inactive; diameter of the inhibition zone (DIZ) [22]: inactive; Activity [23]: 11%; IC50 [24]: 10.6 µM; Activity [25]: 23%; diameter of the inhibition zone (DIZ) [26]: inactive; diameter of the inhibition zone (DIZ) [27]: inactive; diameter of the inhibition zone (DIZ) [28]: inactive; IC50 [29]: 28.9 µM; Activity [30]: 29%; Activity [31]: 8%; diameter of the inhibition zone (DIZ) [32]: inactive; diameter of the inhibition zone (DIZ) [33]: inactive; diameter of the inhibition zone (DIZ) [34]: inactive; MIC [35]: inactive; Activity [36]: 9%; diameter of the inhibition zone (DIZ) [37]: inactive; Activity [38]: 41%
CN[C@@H]1[C@H](O[C@H]2[C@H](O[C@H]3[C@H](O)[C@@H](O)[C@H](N=C(N)N)[C@@H](O)[C@@H]3N=C(N)N)O[C@@H](C)[C@]2(O)C=O)O[C@@H](CO)[C@H](O)[C@H]1O [STREPTOMYCIN] |  |  |  |  |  |  |  | 64 µg/mL (≈ 110 µM) |  |  |  |  |  |  |  |  |  |  |  |  | MIC ([18]; ATCC 6633, 24 h): 64 µg/mL (≈ 110 µM); MIC ([35]; ATCC 11778, 24 h): 64 µg/mL (≈ 110 µM)
